Assay [1] deals with T1, Toll-like receptor 9 (Mus musculus) (UniProt Q9EQU3).
T1 sequence (whole entry): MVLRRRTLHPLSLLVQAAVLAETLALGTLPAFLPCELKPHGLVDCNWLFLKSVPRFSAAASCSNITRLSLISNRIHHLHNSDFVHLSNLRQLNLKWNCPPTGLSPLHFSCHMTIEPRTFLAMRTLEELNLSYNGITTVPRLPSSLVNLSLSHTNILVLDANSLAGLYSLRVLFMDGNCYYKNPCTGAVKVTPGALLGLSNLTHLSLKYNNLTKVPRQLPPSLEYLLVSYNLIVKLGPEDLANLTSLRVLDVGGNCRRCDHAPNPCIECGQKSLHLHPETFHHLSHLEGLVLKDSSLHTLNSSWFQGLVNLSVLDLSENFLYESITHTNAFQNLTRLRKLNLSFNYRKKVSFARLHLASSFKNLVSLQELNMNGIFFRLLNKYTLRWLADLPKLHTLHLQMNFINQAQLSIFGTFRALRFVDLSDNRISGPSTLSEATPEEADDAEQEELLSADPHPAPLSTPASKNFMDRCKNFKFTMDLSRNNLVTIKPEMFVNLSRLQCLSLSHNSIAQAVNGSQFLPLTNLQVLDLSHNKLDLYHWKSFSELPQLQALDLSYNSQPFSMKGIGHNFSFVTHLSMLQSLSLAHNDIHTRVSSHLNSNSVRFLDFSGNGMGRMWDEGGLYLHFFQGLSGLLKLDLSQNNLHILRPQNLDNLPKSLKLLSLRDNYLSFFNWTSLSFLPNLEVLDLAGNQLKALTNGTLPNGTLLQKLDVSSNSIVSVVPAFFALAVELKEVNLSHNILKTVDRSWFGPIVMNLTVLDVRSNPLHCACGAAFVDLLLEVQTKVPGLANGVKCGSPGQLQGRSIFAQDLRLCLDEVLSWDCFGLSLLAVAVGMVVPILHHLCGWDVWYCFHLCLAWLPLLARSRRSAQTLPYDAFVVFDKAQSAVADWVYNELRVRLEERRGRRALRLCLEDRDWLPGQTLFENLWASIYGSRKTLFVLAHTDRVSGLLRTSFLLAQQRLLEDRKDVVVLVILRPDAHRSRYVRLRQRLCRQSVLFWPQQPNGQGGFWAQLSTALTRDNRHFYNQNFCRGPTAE
The assay is described as follows: Agonist activity at mouse TLR9 expressed in HEK293 cells assessed as activation of NF-kappaB at 10 ug/mL by SEAP reporter gene assay. In kind it is functional, cell-based. The essentials:
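HEK293 cells stably expressing mouse TLR9 were transiently transfected with a SEAP reporter for 6 h. Compounds were added at 10 µg/mL for 18 h. SEAP was read with Quanti-Blue substrate and expressed as fold change in NF-κB activity.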
(In general: Reporter assays use an easily measured gene product as a stand-in for the process of interest.)

Assay [2] has as its target T1, Toll-like receptor 9 (Mus musculus). The assay is described as follows: Antagonist activity at TLR9 in mouse J774 cells assessed as inhibition of 5'-TCTGACRTTCT-X-TCTTRCAGTCT-3'-induced NF-kappaB activation pretreated for 1 hr. It is filed as functional, cell-based. The procedure, abridged: (§1)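 J774 cells at 5×10^6 cells/well were preincubated with antagonist for 1 h. Agonist was then added: TLR9 agonist 1 µg/mL, an RNA-based TLR7/8 agonist, or LPS 100 ng/mL. Antagonist was used at 5–40 µg/mL or at the indicated agonist ratios. Nuclear extracts were taken 1 h after agonist and analysed by EMSA.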

Assay [3] has the same target. The assay is described as follows: Antagonist activity at TLR9 in mouse J774 cells assessed as inhibition of LPS-induced NF-kappaB activation treated 1 hr before LPS induction. It is filed as functional, cell-based. The procedure, abridged:
as §1

For assay [4] the target is unchanged. The assay is described as follows: Antagonist activity at TLR9 in mouse J774 cells assessed as inhibition of 5'-TCTGACRTTCT-X-TCTTRCAGTCT-3'-induced NF-kappaB activation pretreated for 30 mins. In kind it is functional, cell-based. The essentials:
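J774 cells received antagonist at 5, 10 or 20 µg/mL either 30 min before, together with, or 30 min after TLR9 agonist (1 µg/mL). Nuclear extracts were prepared 1 h after agonist addition and NF-κB was assessed by EMSA.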

Assay [5] deals with Mus musculus. Nature of the assay: Inhibition of 5'-TCTGACRTTCT-X-TCTTRCAGTCT-3'-induced MCP1 production in C57BL/6 mouse treated 72 hrs before induction at 10 mg/kg, sc. It is filed as functional. As to conditions: C57BL/6, sc, route subcutaneous. The procedure, abridged: (§2)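 Female C57BL/6 mice (n=3) received antagonist 10 mg/kg sc in the right flank. After 72 h, TLR9 agonist 0.25 mg/kg sc was given in the left flank. Serum was taken 2 h after agonist and cytokines/chemokines were measured by Luminex multiplex assay. Representative of at least three experiments.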

The subject of assay [6] is Mus musculus. Nature of the assay: Inhibition of 5'-TCTGACRTTCT-X-TCTTRCAGTCT-3'-induced IL6 production in C57BL/6 mouse treated 72 hrs before induction at 10 mg/kg, sc. It is filed as functional. To be noted: C57BL/6, sc, route subcutaneous. The essentials:
as §2

Assay [7] has as its system Mus musculus. The assay is described as follows: Inhibition of 5'-TCTGACRTTCT-X-TCTTRCAGTCT-3'-induced KC production in C57BL/6 mouse treated 72 hrs before induction at 10 mg/kg, sc. As to conditions: C57BL/6, sc, route subcutaneous. In kind it is functional. The procedure, abridged: as §2
Assay [8] has as its system Mus musculus. The assay is described as follows: Inhibition of 5'-UGCUGUUCUG-X-GUCUUGUCGU-5'-induced IL12 production in C57BL/6 mouse treated 72 hrs before induction at 10 mg/kg, sc. In kind it is functional. As to conditions: C57BL/6, sc, route subcutaneous. The procedure, abridged: (§3)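 Female C57BL/6 mice, 6-8 weeks, n = 3, given antagonist 10 mg/kg sc in the right flank. After 72 h, agonist given sc in the left flank: TLR7/8 RNA agonist at 50 mg/kg or TLR9 agonist at 0.25 mg/kg. Serum collected 2 h after agonist by retro-orbital bleeding; cytokines/chemokines by mouse 20-plex Luminex bead assay.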

The test system of assay [9] is Mus musculus. The assay is described as follows: Inhibition of 5'-UGCUGUUCUG-X-GUCUUGUCGU-5'-induced IP10 production in C57BL/6 mouse treated 72 hrs before induction at 10 mg/kg, sc. It is filed as functional. As to conditions: C57BL/6, sc, route subcutaneous. The essentials:
as §3

Assay [10] deals with Mus musculus. Nature of the assay: Inhibition of 5'-UGCUGUUCUG-X-GUCUUGUCGU-5'-induced IL10 production in C57BL/6 mouse treated 72 hrs before induction at 10 mg/kg, sc. It is filed as functional. As to conditions: C57BL/6, sc, route subcutaneous. The essentials: as §3
For assay [11], the system named is Mus musculus. Nature of the assay: Inhibition of 5'-UGCUGUUCUG-X-GUCUUGUCGU-5'-induced IL6 production in C57BL/6 mouse treated 72 hrs before induction at 10 mg/kg, sc. It is filed as functional. To be noted: C57BL/6, sc, route subcutaneous. The essentials: as §3
The test system of assay [12] is Mus musculus. Nature of the assay: Inhibition of 5'-UGCUGUUCUG-X-GUCUUGUCGU-5'-induced MIG production in C57BL/6 mouse treated 72 hrs before induction at 10 mg/kg, sc. In kind it is functional. As to conditions: C57BL/6, sc, route subcutaneous. The procedure, abridged:
as §3

The test system of assay [13] is Mus musculus. The assay is described as follows: Inhibition of 5'-TCTGACRTTCT-X-TCTTRCAGTCT-3'-induced IL12 production in C57BL/6 mouse treated 72 hrs before induction at 10 mg/kg, sc. As to conditions: C57BL/6, sc, route subcutaneous. In kind it is functional. The essentials: as §2
Assay [14] has as its target T1, Toll-like receptor 9 (Mus musculus). Nature of the assay: Antagonist activity at mouse TLR9 expressed in HEK293 cells assessed as inhibition of 5'-TCTGACRTTCT-X-TCTTRCAGTCT-3'-induced NF-kappaB activation pretreated for 1 hr in presence of increasing levels of 5'-TCTGACRTTCT-X-TCTTRCAGTCT-3'. In kind it is functional, cell-based. The essentials: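 In mouse TLR9-HEK293 cells with SEAP reporter, a fixed 10 µg/mL antagonist was combined with increasing TLR9 agonist concentrations for 18 h. Quanti-Blue SEAP read-out of NF-κB activity.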

In ChEMBL document CHEMBL1140884, “Oligodeoxyribonucleotide-based antagonists for Toll-like receptors 7 and 9” (2009) one finds Activity and inhibition in vivo data, which are given here for 1 molecule.

Molecules are shown by their SMILES. Activity calls are given as the source filed them. The calls are words filed in the database; no cut-off is given here.

What is called inhibition in vivo is the drop in the measured response relative to a control, in per cent. For `CO[C@@H]1[C@H](OP(=O)(S)OC[C@H]2O[C@@H](n3ccc(N)nc3=O)C[C@@H]2OP(=O)(S)OC[C@H]2O[C@@H](n3ccc4c(=O)[nH]c(N)nc43)C[C@@H]2OP(=O)(S)OC[C@H]2O[C@@H](n3cc(C)c(=O)[nH]c3=O)C[C@@H]2OP(=O)(S)OC[C@H]2O[C@@H](n3cc(C)c(=O)[nH]c3=O)C[C@@H]2OP(=O)(S)OC[C@H]2O[C@@H](n3ccc(N)nc3=O)C[C@@H]2OP(=O)(S)OC[C@H]2O[C@@H](n3cc(C)c(=O)[nH]c3=O)C[C@@H]2OP(=O)(S)OC[C@H]2O[C@@H](n3ccc(N)nc3=O)C[C@@H]2OP(=O)(S)OC[C@H]2O[C@@H](n3cc(C)c(=O)[nH]c3=O)C[C@@H]2OP(=O)(S)OC[C@H]2O[C@@H](n3cnc4c(=O)[nH]c(N)nc43)C[C@@H]2OP(=O)(S)OC[C@H]2O[C@@H](n3cc(C)c(=O)[nH]c3=O)C[C@@H]2O)[C@@H](COP(=O)(S)O[C@H]2[C@@H](OC)[C@H](n3cnc4c(=O)[nH]c(N)nc43)O[C@@H]2COP(=O)(S)O[C@H]2C[C@H](n3cc(C)c(=O)[nH]c3=O)O[C@@H]2COP(=O)(S)O[C@H]2C[C@H](n3ccc(N)nc3=O)O[C@@H]2COP(=O)(S)O[C@H]2C[C@H](n3cc(C)c(=O)[nH]c3=O)O[C@@H]2COP(=O)(S)O[C@H]2C[C@H](n3cnc4c(N)ncnc43)O[C@@H]2COP(=O)(S)O[C@H]2C[C@H](n3cc(C)c(=O)[nH]c3=O)O[C@@H]2COP(=O)(S)O[C@@H]2C[C@@H](n3ccc(N)nc3=O)O[C@H]2CO)O[C@H]1n1cnc2c(N)ncnc21` (some centres undefined), the result in assay [1], in assay [3] and in assay [14] was inactive. Moreover, the Activity result in assay [2] was “Dose-dependent effect”. In [4], the result was Active. For the same molecule, the inhibition in vivo at 10 mg/kg in the assay with Mus musculus [5], in the assay with Mus musculus [6], in the assay on Mus musculus [7], in the assay with Mus musculus [8], in the assay on Mus musculus [9] and in the assay with Mus musculus [10] was no less than 50% each time. Besides, the inhibition in vivo at 10 mg/kg in the assay on Mus musculus [11], in the assay on Mus musculus [12] and in the assay with Mus musculus [13] was no less than 50% each time.
